Source: ChEMBL document CHEMBL1156912, “Subtlety of the structure-affinity and structure-efficacy relationships around a nonpeptide oxytocin receptor agonist” (J Med Chem, 2010)
The source made the active and inactive calls. The calls are words filed in the database; no cut-off is given here.

What was measured:
Oxytocin receptor [1] = molecular target: T1, Oxytocin receptor (Homo sapiens, UniProt P30559); experiment: Displacement of [3H]AVP from human oxytocin receptor expressed in CHO cells; type: cell-based
T1 sequence (P30559 whole entry): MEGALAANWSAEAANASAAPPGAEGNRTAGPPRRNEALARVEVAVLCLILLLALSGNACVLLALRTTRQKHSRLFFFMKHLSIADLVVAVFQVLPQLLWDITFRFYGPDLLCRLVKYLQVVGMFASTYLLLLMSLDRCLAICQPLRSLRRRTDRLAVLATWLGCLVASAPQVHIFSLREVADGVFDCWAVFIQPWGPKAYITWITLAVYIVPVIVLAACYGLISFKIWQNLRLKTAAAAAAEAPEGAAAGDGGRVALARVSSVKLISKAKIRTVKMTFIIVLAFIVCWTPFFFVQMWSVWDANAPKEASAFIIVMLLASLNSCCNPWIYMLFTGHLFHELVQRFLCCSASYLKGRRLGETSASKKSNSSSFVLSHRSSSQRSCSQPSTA
Summary of the method: (§1)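 Membranes came from CHO cells stably expressing the human receptor; OT-R and V1a-R cells were treated overnight with 5 mM butyrate. Membrane protein was 10–15 μg (OT, V1a) or 5 μg (V2), incubated 30 min at 30 °C in 50 mM Tris-HCl, 5 mM MgCl2, 1 mg/mL BSA, pH 7.4, with 1–2 nM [3H]AVP and competitor 0.1 pM–100 μM. Nonspecific binding: 10 μM AVP. Filtration, then Ki via Cheng–Prusoff. Mean ± SEM of ≥3 experiments in triplicate.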

[2] = molecular target: T2, Oxytocin receptor (Homo sapiens) (UniProt P30559); experiment: Activity at human oxytocin receptor expressed in CHO cells assessed as inhibition of agonist-induced inositol phosphate accumulation; type: functional, cell-based
T2 sequence (whole entry): T1 sequence (P30559 whole entry)

Vasopressin V1a receptor [3] = molecular target: T3, Vasopressin V1a receptor (Homo sapiens, UniProt P37288); experiment: Displacement of [3H]AVP from human vasopressin V1a receptor expressed in CHO cells; type: cell-based; summary of the method: as §1
Target sequence in this assay (P37288 whole entry): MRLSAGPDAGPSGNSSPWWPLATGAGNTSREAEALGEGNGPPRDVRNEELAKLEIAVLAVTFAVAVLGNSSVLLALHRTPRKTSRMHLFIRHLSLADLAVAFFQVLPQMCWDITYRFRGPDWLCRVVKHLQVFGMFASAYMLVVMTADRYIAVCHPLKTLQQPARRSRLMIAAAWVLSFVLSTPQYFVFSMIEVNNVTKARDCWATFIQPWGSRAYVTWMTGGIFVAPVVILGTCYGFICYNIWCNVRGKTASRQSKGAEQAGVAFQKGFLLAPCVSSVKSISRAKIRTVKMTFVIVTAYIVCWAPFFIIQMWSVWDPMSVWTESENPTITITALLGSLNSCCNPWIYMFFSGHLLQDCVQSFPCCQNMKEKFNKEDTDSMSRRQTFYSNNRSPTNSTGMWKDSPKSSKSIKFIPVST

Vasopressin V1a receptor [4] = molecular target: T3, Vasopressin V1a receptor; experiment: Activity at human vasopressin V1a receptor expressed in CHO cells assessed as inositol phosphate accumulation at 1 uM; type: functional, cell-based
Summary of the method: (§2)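 Human V1a-expressing CHO cells, 80000 cells/well, exposed to ligand for 30 min at 37 °C. IP1 was measured by HTRF IP-One. EC50 (K_act) from the dose–response curve. Emax is relative to the 1 μM AVP maximum. Weak responses are reported as % of AVP maximum at 1 μM ligand.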
Target sequence in this assay (P37288 whole entry, looked up): as the sequence (P37288 whole entry) above

Vasopressin V1a receptor [5] = molecular target: T3, Vasopressin V1a receptor; experiment: Activity at human vasopressin V1a receptor expressed in CHO cells assessed as inhibition of agonist-induced inositol phosphate accumulation; type: functional, cell-based
Summary of the method: (§3)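 Human V1a receptor in stably transfected CHO cells, seeded at 80000 cells/well overnight. Cells were preincubated 10 min at 37 °C with ligand (10 fM–100 μM, ≤1% final DMSO), then challenged with 2 nM AVP for 30 min. IP1 was read by IP-One HTRF. K_inact was derived by Cheng–Prusoff-type correction using AVP K_act 1.20 nM. Fixed-concentration lines are % inhibition, n = 2.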
Target sequence in this assay (P37288 whole entry, looked up): as the sequence (P37288 whole entry) above

Vasopressin V2 receptor [6] = molecular target: T4, Vasopressin V2 receptor (Homo sapiens, UniProt P30518); experiment: Displacement of [3H]AVP from human vasopressin V2 receptor expressed in CHO cells; type: cell-based; summary of the method: as §1
T4 sequence (P30518 whole entry): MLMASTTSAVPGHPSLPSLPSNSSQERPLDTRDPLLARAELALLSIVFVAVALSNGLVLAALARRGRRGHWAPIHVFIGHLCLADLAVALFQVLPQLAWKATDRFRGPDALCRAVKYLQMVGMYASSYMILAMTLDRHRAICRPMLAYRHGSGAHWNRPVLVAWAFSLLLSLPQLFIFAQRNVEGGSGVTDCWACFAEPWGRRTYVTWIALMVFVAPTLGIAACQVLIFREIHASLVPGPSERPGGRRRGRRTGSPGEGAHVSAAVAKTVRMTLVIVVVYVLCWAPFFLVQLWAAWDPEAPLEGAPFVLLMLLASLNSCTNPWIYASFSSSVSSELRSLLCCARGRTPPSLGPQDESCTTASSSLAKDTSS

Vasopressin V2 receptor [7] = molecular target: T4, Vasopressin V2 receptor; experiment: Activity at human vasopressin V2 receptor expressed in CHO cells assessed as cAMP accumulation at 1 uM; type: functional, cell-based
Summary of the method: (§4)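 V2-R agonism in CHO cells at 1000 cells/well, stimulated 30 min at 37 °C in D-MEM containing 0.1 mM Ro-20-1724 and 1 mg/mL BSA. cAMP was read by cAMP dynamic 2 HTRF. K_act from the sigmoidal fit. Emax is % of the 0.1 μM AVP response. Single-concentration values are % of AVP maximum.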

Vasopressin V2 receptor [8] = molecular target: T4, Vasopressin V2 receptor; experiment: Activity at human vasopressin V2 receptor expressed in CHO cells assessed as inhibition of agonist-induced cAMP accumulation; type: functional, cell-based
[9] = molecular target: T2, Oxytocin receptor (Homo sapiens); experiment: Activity at human oxytocin receptor expressed in CHO cells assessed as inhibition of agonist-induced inositol phosphate accumulation at 10 uM; type: functional, cell-based; set-up: scale not given: the % may be the effect or the level left
[10] = molecular target: T2, Oxytocin receptor (Homo sapiens); experiment: Activity at human oxytocin receptor expressed in CHO cells assessed as inhibition of agonist-induced inositol phosphate accumulation at 1 uM; type: functional, cell-based; set-up: scale not given: the % may be the effect or the level left
Vasopressin V2 receptor [11] = molecular target: T4, Vasopressin V2 receptor; experiment: Activity at human vasopressin V2 receptor expressed in CHO cells assessed as inhibition of agonist-induced cAMP accumulation at 1 uM; type: functional, cell-based
[12] = molecular target: T2, Oxytocin receptor (Homo sapiens); experiment: Activity at human oxytocin receptor expressed in CHO cells assessed as inositol phosphate accumulation; type: functional, cell-based
Summary of the method: (§5)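 Agonist mode on CHO cells stably expressing human OT receptor: 30 min at 37 °C with ligand, 10 fM–100 μM, ≤1% final DMSO. IP1 accumulation was read by IP-One HTRF, ΔF from the 665/620 ratio. K_act is the EC50 from the sigmoidal fit. Emax is % of the 1 μM OT maximal response. Single-concentration lines are % of OT maximum, n = 2. Mean of ≥3 experiments in triplicate.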

[13] = molecular target: T2, Oxytocin receptor (Homo sapiens); experiment: Activity at human oxytocin receptor expressed in CHO cells assessed as inositol phosphate accumulation at 1 uM; type: functional, cell-based; summary of the method: as §5
Vasopressin V2 receptor [14] = molecular target: T4, Vasopressin V2 receptor; experiment: Activity at human vasopressin V2 receptor expressed in CHO cells assessed as inhibition of agonist-induced cAMP accumulation at 10 uM; type: functional, cell-based
[15] = molecular target: T2, Oxytocin receptor (Homo sapiens); experiment: Activity at human oxytocin receptor expressed in CHO cells assessed as inositol phosphate accumulation up to 100 uM; type: functional, cell-based; summary of the method: as §5
Oxytocin receptor [16] = molecular target: T1, Oxytocin receptor; experiment: Activity at human oxytocin receptor expressed in CHO cells by NFAT-luciferase gene reporter assay; type: cell-based
Vasopressin V1a receptor [17] = molecular target: T3, Vasopressin V1a receptor; experiment: Activity at human vasopressin V1a receptor expressed in CHO cells by NFAT-luciferase gene reporter assay; type: cell-based
Vasopressin V1a receptor [18] = molecular target: T3, Vasopressin V1a receptor; experiment: Activity at human vasopressin V1a receptor expressed in CHO cells assessed as inhibition of agonist-induced inositol phosphate accumulation at 1 uM; type: functional, cell-based; set-up: scale not given: the % may be the effect or the level left; summary of the method: as §3
Target sequence in this assay (P37288 whole entry, looked up): as the sequence (P37288 whole entry) above

Vasopressin V2 receptor [19] = molecular target: T4, Vasopressin V2 receptor; experiment: Activity at human vasopressin V2 receptor expressed in CHO cells by cAMP dynamic 2 assay
[20] = molecular target: T2, Oxytocin receptor (Homo sapiens); experiment: Activity at human oxytocin receptor expressed in CHO cells assessed as inositol phosphate accumulation up to 10 uM; type: functional, cell-based
Summary of the method: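 CHO cells stably expressing human OT receptor, seeded 80000 cells/well overnight at 37 °C. Ligands 10 fM to 100 μM (≤1% DMSO) in IP-One stimulation buffer, 30 min at 37 °C with 5% CO₂. IP₁ read by HTRF at 665/620 nm. EC50 (K_act) from sigmoidal curves; Emax as % of 1 μM OT maximum. Triplicate wells, ≥3 experiments.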

Vasopressin V2 receptor [21] = molecular target: T4, Vasopressin V2 receptor; experiment: Activity at human vasopressin V2 receptor expressed in CHO cells assessed as cAMP accumulation; type: functional, cell-based; summary of the method: as §4
Vasopressin V1a receptor [22] = molecular target: T3, Vasopressin V1a receptor; experiment: Activity at human vasopressin V1a receptor expressed in CHO cells assessed as inositol phosphate accumulation; type: functional, cell-based; summary of the method: as §2
Target sequence in this assay (P37288 whole entry, looked up): as the sequence (P37288 whole entry) above

| SMILES | Ki (Oxytocin receptor [1]; read-out: Ki) | Kinact [2] | Ki (Vasopressin V1a receptor [3]; read-out: Ki) | Activity (Vasopressin V1a receptor [4]) | Kinact (Vasopressin V1a receptor [5]) | Ki (Vasopressin V2 receptor [6]; read-out: Ki) | Activity (Vasopressin V2 receptor [7]) | Kinact (Vasopressin V2 receptor [8]) | Activity [9] | Emax (Vasopressin V2 receptor [7]) | Activity [10] | Activity (Vasopressin V1a receptor [18]) | Activity (Vasopressin V2 receptor [11]) | further results |
| --- | --- | --- | --- | --- | --- | --- | --- | --- | --- | --- | --- | --- | --- | --- |
| Cc1ccn(-c2ccc(C(=O)N3Cc4cnn(C)c4Nc4ccccc43)cc2C)n1 | 27.8 nM | 14.8 nM | 18 nM | inactive | 32.5 nM | 913 nM | inactive | 253 nM | – | – | – | – | – | – |
| Cc1cc(C(=O)N2Cc3cnn(C)c3Nc3ccccc32)ccc1CNC(=O)N1CCCC1 | > 1000 nM | – | 167 nM | inactive | 187 nM | > 1000 nM | – | – | inactive | 20% | 37% | – | – | Kinact (Vasopressin V2 receptor [11]): inactive |
| Cc1cc(C(=O)N2Cc3cccn3Cc3ccccc32)ccc1CNC(=O)N1CCC[C@H]1C(=S)N1CCCN(C)CC1 | 2500 nM | – | > 1000 nM | inactive | 754 nM | 3400 nM | – | – | 11% | 9% | – | – | – | Kact [12]: 110 µM; Emax [13]: 50.6%; Inhibition (Vasopressin V2 receptor [14]): 43%; Activity [15]: inactive |
| COc1cc(OC2CCN(C(C)=O)CC2)ccc1C(=O)N1CCC(N2C(=O)OCc3ccccc32)CC1 | – | – | – | inactive | – | – | inactive | inactive | – | – | – | 18% | – | Ki (Oxytocin receptor [1]; cho): Not Active; Activity [13]: inactive; EC50 (Oxytocin receptor [16]): 4.6 nM; Ki (Vasopressin V1a receptor [3]; cho): Not Active; Ki (Vasopressin V2 receptor [6]; cho): Not Active; EC50 (Vasopressin V1a receptor [17]): 3200 nM; EC50 (Vasopressin V2 receptor [19]): 37000 nM |
| Cc1cc(C(=O)N2Cc3cnn(C)c3Nc3ccccc32)ccc1CNC(=O)N(C)C | > 5000 nM | – | 170 nM | inactive | 134 nM | > 1000 nM | – | – | inactive | 16% | 30% | – | – | – |
| Cc1cc(C(=O)N2Cc3cnn(C)c3Nc3ccccc32)ccc1NC(=O)c1ccccc1-c1ccccc1 | 111 nM | 557 nM | 37 nM | inactive | 412 nM | 6.4 nM | inactive | 1.1 nM | – | – | – | – | – | Activity [20]: inactive |
| Cc1ccn(-c2ccc(C(=O)N3Cc4cnn(C)c4Nc4ccccc43)c(Cl)c2)n1 | 17 nM | 69 nM | 27 nM | inactive | 13 nM | 29 nM | – | – | – | 94% | – | – | inactive | Activity [12]: inactive; Kact (Vasopressin V2 receptor [21]): 8.4 nM |
| Cc1cc(C(=O)N2Cc3cnn(C)c3Nc3ccccc32)ccc1CNC(=O)N1CCC[C@H]1C(=S)N1CCCN(C)CC1 | 147 nM | – | 330 nM | – | 271 nM | > 1000 nM | – | – | – | 84% | 16% | – | inactive | Kact [12]: 0.667 µM; Emax [13]: 58%; Activity (Vasopressin V1a receptor [22]): inactive; Kact (Vasopressin V2 receptor [21]): 599 nM; Activity (Vasopressin V1a receptor [17]): inactive |
| Cc1ccn(-c2ccc(C(=O)N3Cc4cccn4Cc4ccccc43)c(Cl)c2)n1 | 199 nM | 488 nM | 344 nM | inactive | – | 50 nM | – | – | – | 75% | – | 33% | inactive | Activity [13]: inactive; EC50 (Oxytocin receptor [16]): 125 nM; Kact (Vasopressin V2 receptor [21]): 9.5 nM; EC50 (Vasopressin V1a receptor [17]): 465 nM; EC50 (Vasopressin V2 receptor [19]): 39.9 nM |
| Cc1cc(C(=O)N2CCC(N3C(=O)OCc4ccccc43)CC2)ccc1CNC(=O)N1CCC[C@H]1C(=S)N1CCCN(C)CC1 | 245 nM | 383 nM | > 5000 nM | inactive | – | – | inactive | – | – | – | – | inactive | inactive | Activity [20]: inactive |
| O=C(Nc1ccc(C(=O)N2CCCCc3ccccc32)cc1)c1ccccc1-c1ccccc1 | 109 nM | 171 nM | 2.74 nM | inactive | 63 nM | 0.57 nM | inactive | 0.096 nM | – | – | – | – | – | Activity [13]: inactive; EC50 (Oxytocin receptor [16]): 63 nM; EC50 (Vasopressin V1a receptor [17]): 14 nM; EC50 (Vasopressin V2 receptor [19]): 7.6 nM |
| CC(=O)NCc1ccc(C(=O)N2Cc3cnn(C)c3Nc3ccccc32)cc1C | > 5000 nM | – | > 5000 nM | inactive | – | – | – | – | inactive | – | inactive | 27% | – | – |
